Active and inactive are the calls of the source.
How the values were obtained:
[1] = tested on: Chlamydia trachomatis; experiment: Antibacterial activity against Chlamydia trachomatis serovar D at 60.0 - 3.75 uM after 5 mins by MCC assay in presence of simulated vaginal fluid relative to control; assay type: functional, organism-based
Summary of the method: (§1)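 C. trachomatis serovar EBs (5 × 10⁶ IFU/ml) diluted in 100% VFS (zinc-free for SFS), 100% SFS or 10% HSA, mixed 1:1 with five 4-fold SPG dilutions (final 60 μM/30 mM top; 50% VFS, 50% SFS, 5% HSA). After 5 or 120 min, diluted 1:40, inoculated onto McCoy monolayers. Inclusions stained with anti-LPS/FITC after 36–48 h. Inhibition versus no-drug control in the same fluid; MCC is complete inhibition.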

[2] = Cytotoxicity against mouse McCoy cells after 48 hrs at =<60 uM by almar blue assay; assay type: cell-based
Summary of the method: (§2)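 Cytotoxicity was tested by running the MCC procedure without inoculum: compound diluted in half with SPG, then diluted 1:40 onto McCoy monolayers and incubated 48 h at 37°C. Read-out by Alamar Blue, MTT and LDH kits. SPG served as negative control and Triton X-100 as positive control. Nontoxic was defined as <10% toxicity in all methods.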

[3] = tested on: Chlamydia trachomatis; experiment: Antibacterial activity against Chlamydia trachomatis serovar L2 at 60.0 - 3.75 uM after 5 mins by MCC assay in presence of simulated vaginal fluid relative to control; assay type: functional, organism-based
Summary of the method: (§3)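 McCoy monolayers seeded 5 × 10⁴ cells/well the day before. Five 4-fold dilutions in SPG (from 120 μM, 60 μM final) mixed 1:1 with EBs (5 × 10⁶ IFU/ml) in VFS, SFS or HSA, giving final 50% VFS, 50% SFS or 5% HSA. After exposure, mix diluted 1:40 in SPG, then inoculated. Inhibition is relative to a no-drug control in the same fluid and exposure time.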

[4] = tested on: Chlamydia trachomatis; experiment: Antibacterial activity against Chlamydia trachomatis serovar L2 at 60.0 -3.75 uM after 120 mins by MCC assay in presence of simulated seminal fluid relative to control; assay type: functional, organism-based; summary of the method: as §3
[5] = tested on: Chlamydia trachomatis; experiment: Antibacterial activity against Chlamydia trachomatis serovar L2 at 50 uM after 120 mins relative to control; assay type: functional; details: serovar L2, 2 h
Summary of the method: (§4)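 Serovar L2 EBs (5 × 10⁶ IFU/ml in SPG, pH 7.5) mixed 1:1 with ten 2-fold SPG dilutions (final 50 μM top peptide, 25 mM lipid), exposed 5 or 120 min, diluted 1:40, plated on McCoy cells; fixed with methanol after 36–48 h, anti-LPS/FITC stained. Triplicate wells, three fields each, three independent days; percent inhibition versus no-drug control ± SD.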

[6] = tested on: Chlamydia trachomatis; experiment: Antibacterial activity against Chlamydia trachomatis serovar D at 60.0 - 3.75 uM after 5 mins by MCC assay in presence of simulated seminal fluid relative to control; assay type: functional, organism-based; summary of the method: as §1
[7] = tested on: Chlamydia trachomatis; experiment: Antibacterial activity against Chlamydia trachomatis serovar L2 at => 3.13 uM after 5 mins relative to control; assay type: functional
[8] = tested on: Chlamydia trachomatis; experiment: Antibacterial activity against Chlamydia trachomatis serovar D at 15 uM at pH 7 after 120 mins by MCC assay in presence of sucrose-phosphate-glutamate buffer relative to contro; assay type: functional, organism-based
Summary of the method: (§5)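 Compounds and EBs were each diluted in SPG at pH 4, 5.5, 7 or 8 and mixed 1:1, so exposure pH was constant. Five 4-fold dilutions were used (top 60 μM peptide, 30 mM lipid). After 5 or 120 min, the mix was diluted 1:40 in pH 7.5 SPG and plated on McCoy cells. Inclusion counts were compared with a no-drug control at the same pH and time.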

[9] = tested on: Chlamydia trachomatis; experiment: Antibacterial activity against Chlamydia trachomatis serovar D at 60.0 - 3.75 uM after 120 mins by MCC assay in presence of human serum albumin relative to control; assay type: functional, organism-based; summary of the method: as §1
[10] = tested on: Chlamydia trachomatis; experiment: Antibacterial activity against Chlamydia trachomatis serovar E at 60.0 - 3.75 uM after 120 mins by MCC assay in presence of simulated seminal fluid relative to control; assay type: functional, organism-based; summary of the method: as §1
[11] = tested on: Chlamydia trachomatis; experiment: Antibacterial activity against Chlamydia trachomatis serovar L2 at 50 uM after 5 mins relative to control; assay type: functional; details: serovar L2, 5 min; summary of the method: as §4
[12] = tested on: Chlamydia trachomatis; experiment: Antibacterial activity against Chlamydia trachomatis serovar D at 60.0 - 3.75 uM after 5 mins by MCC assay in presence of human serum albumin relative to control; assay type: functional, organism-based; summary of the method: as §1
[13] = tested on: Chlamydia trachomatis; experiment: Antibacterial activity against Chlamydia trachomatis serovar L2 at 60.0 -3.75 uM after 5 mins by MCC assay in presence of simulated seminal fluid relative to control; assay type: functional, organism-based; summary of the method: as §3
[14] = tested on: Chlamydia trachomatis; experiment: Antibacterial activity against Chlamydia trachomatis serovar E at 60.0 - 3.75 uM after 5 mins by MCC assay in presence of simulated seminal fluid relative to control; assay type: functional, organism-based; summary of the method: as §1
[15] = tested on: Chlamydia trachomatis; experiment: Antibacterial activity against Chlamydia trachomatis serovar E at 60.0 -3.75 uM after 120 mins by MCC assay in presence of human serum albumin relative to control; assay type: functional, organism-based; summary of the method: as §1
[16] = tested on: Chlamydia trachomatis; experiment: Antibacterial activity against Chlamydia trachomatis serovar D at 15 uM at pH 4 after 120 mins by MCC assay in presence of sucrose- phosphate-glutamate buffer; assay type: functional, organism-based; summary of the method: as §5
[17] = tested on: Chlamydia trachomatis; experiment: Antibacterial activity against Chlamydia trachomatis serovar L2 at => 3.13 uM after 120 mins relative to control; assay type: functional
[18] = tested on: Chlamydia trachomatis; experiment: Antibacterial activity against Chlamydia trachomatis serovar D at 60.0 - 3.75 uM after 120 mins by MCC assay in presence of simulated vaginal fluid relative to control; assay type: functional, organism-based; summary of the method: as §1
[19] = tested on: Chlamydia trachomatis; experiment: Antibacterial activity against Chlamydia trachomatis serovar E at 60.0 - 3.75 uM after 5 mins by MCC assay in presence of simulated vaginal fluid relative to control; assay type: functional, organism-based; summary of the method: as §1
[20] = tested on: Chlamydia trachomatis; experiment: Antibacterial activity against Chlamydia trachomatis serovar D at 3.75 uM at pH 7 after 120 mins by MCC assay in presence of sucrose-phosphate-glutamate buffer relative to contro; assay type: functional, organism-based; summary of the method: as §5
[21] = tested on: Chlamydia trachomatis; experiment: Antibacterial activity against Chlamydia trachomatis serovar L2 at 60.0 - 3.75 uM after 120 mins by MCC assay in presence of simulated vaginal fluid relative to control; assay type: functional, organism-based; summary of the method: as §1
[22] = tested on: Chlamydia trachomatis; experiment: Antibacterial activity against Chlamydia trachomatis serovar D at 15 uM at pH 7 after 120 mins by MCC assay in presence of sucrose- phosphate-glutamate buffer; assay type: functional, organism-based; summary of the method: as §5
[23] = tested on: Chlamydia trachomatis; experiment: Antibacterial activity against Chlamydia trachomatis serovar L2 at 60.0 - 3.75 uM after 120 mins by MCC assay in presence of human serum albumin relative to control; assay type: functional, organism-based; summary of the method: as §1
[24] = tested on: Chlamydia trachomatis; experiment: Antibacterial activity against Chlamydia trachomatis serovar L2 at 3.75 uM at pH 4 after 120 mins by MCC assay in presence of sucrose-phosphate-glutamate buffer relative to control; assay type: functional, organism-based; summary of the method: as §5
[25] = Cytotoxicity against mouse McCoy cells after 48 hrs at =<60 uM by MTT assay; assay type: cell-based; summary of the method: as §2
[26] = tested on: Chlamydia trachomatis; experiment: Antibacterial activity against Chlamydia trachomatis serovar D at 60.0 - 3.75 uM after 120 mins by MCC assay in presence of simulated seminal fluid relative to control; assay type: functional, organism-based; summary of the method: as §1
[27] = tested on: Chlamydia trachomatis; experiment: Antibacterial activity against Chlamydia trachomatis serovar L2 at 3.75 uM at pH 7 after 120 mins by MCC assay in presence of sucrose-phosphate-glutamate buffer relative to control; assay type: functional, organism-based; summary of the method: as §5
[28] = tested on: Chlamydia trachomatis; experiment: Antibacterial activity against Chlamydia trachomatis serovar L2 at 60.0 - 3.75 uM after 5 mins by MCC assay in presence of human serum albumin relative to control; assay type: functional, organism-based; summary of the method: as §3
[29] = tested on: Chlamydia trachomatis; experiment: Antibacterial activity against Chlamydia trachomatis serovar D at 3.75 uM at pH 4 after 120 mins by MCC assay in presence of sucrose- phosphate-glutamate buffer; assay type: functional, organism-based; summary of the method: as §5
[30] = tested on: Chlamydia trachomatis; experiment: Antibacterial activity against Chlamydia trachomatis serovar L2 at 15 uM at pH 7 after 120 mins by MCC assay in presence of sucrose-phosphate-glutamate buffer relative to control; assay type: functional, organism-based; summary of the method: as §5
[31] = tested on: Chlamydia trachomatis; experiment: Antibacterial activity against Chlamydia trachomatis serovar E at 60.0 - 3.75 uM after 120 mins by MCC assay in presence of simulated vaginal fluid relative to control; assay type: functional, organism-based; summary of the method: as §1
[32] = tested on: Chlamydia trachomatis; experiment: Antibacterial activity against Chlamydia trachomatis serovar E at 60.0 -3.75 uM after 5 mins by MCC assay in presence of human serum albumin relative to control; assay type: functional, organism-based; summary of the method: as §1

H-RRWVRRVRRWVRRVVRVVRRWVRR-OH
Activity [1]: inactive
Activity [2]: Non-toxic
Activity [3]: inactive
Activity [4]: inactive
inhibition at 50 µM [5]: 99.9%
Activity [6]: inactive
Activity [7]: >56%
Activity [8]: inactive
Activity [9]: inactive
Activity [10]: inactive
inhibition at 50 µM [11]: 89.3%
Activity [12]: inactive
Activity [13]: inactive
Activity [14]: inactive
Activity [15]: inactive
Activity [16]: inactive
Activity [17]: >97%
Activity [18]: inactive
Activity [19]: inactive
Activity [20]: inactive
Activity [21]: inactive
Activity [22]: inactive
Activity [23]: inactive
Activity [24]: inactive
Activity [25]: Non-toxic
Activity [26]: inactive
Activity [27]: inactive
Activity [28]: inactive
Activity [29]: inactive
Activity [30]: inactive
Activity [31]: inactive
Activity [32]: inactive

Reference: ChEMBL document CHEMBL1212805, “Evaluation of WLBU2 peptide and 3-O-octyl-sn-glycerol lipid as active ingredients for a topical microbicide formulation targeting Chlamydia trachomatis” (Antimicrob Agents Chemother, 2010)
